Experimental data pooled from the literature.
Target: Serine/threonine-protein kinase Nek4 (NEK4, Homo sapiens, UniProt P51957)

F[C@@H]1CCN(c2nccc(-c3cnn4ncccc34)n2)C1
remaining binding (binding; 1 µM): 100%

C=CC(=O)N1CCC(C(=O)NCC(=O)N2CCN(c3nc(-c4cnc(N)nc4C(F)F)nc(N4CCOCC4)n3)CC2)CC1
remaining binding (binding, competition with immobilised ligand; 1 µM): 81%

CN(c1nccc(-c2cnn3ncccc23)n1)C1CC1
remaining binding (binding; 1 µM): 100%

FC(F)(F)c1ccc2c(c1)nc(-c1cccnc1)n2C1CC1
remaining binding (cell-free assay, competition with immobilised ligand; 1 µM): 100%

CN(CCCC(F)(F)F)c1nccc(-c2cnn3ncccc23)n1
remaining binding (binding; 1 µM): 92%

FC(F)(F)Oc1cccc(-c2cnc3ccc(-c4ccncc4)nn23)c1
remaining binding (cell-free assay, competition with immobilised ligand; 5 µM): 94%

C[C@H](c1cccc(C#N)c1)n1cc(Cl)cc(C(N)=O)c1=N
remaining binding (cell-free assay, competition with immobilised ligand; 1 µM): 100%

C[C@H]1CCN(c2nccc(-c3cnn4ncccc34)n2)C1
remaining binding (binding; 1 µM): 81%

Cc1c[nH]c2nccc(Oc3c(F)cc(Nc4cc(Cl)nc(N)n4)cc3F)c12
remaining binding (cell-free assay, competition with immobilised ligand; 0.1 µM): 90%

O=C(c1ccc(Nc2ncc(Cl)c(-c3cc4ccccc4s3)n2)cc1)N1CCC(N2CCCC2)CC1
remaining binding (binding, competition with immobilised ligand; 1 µM): 48%

c1cncc(-c2cccc(Nc3nccc(NC4CCCCC4)n3)c2)c1
remaining binding (binding, competition with immobilised ligand; 10 µM): 100%

CC1=C(C#N)C(c2ccc3c(c2)c(NC(=O)c2ccccc2C)nn3C)C(C#N)=C(C)N1
remaining binding (cell-free assay, competition with immobilised ligand; 1 µM): 100%

O=C(c1ccc(Nc2ncc(Cl)c(-c3ccc(Cl)s3)n2)cc1)N1CCC(N2CCCC2)CC1
remaining binding (binding, competition with immobilised ligand; 1 µM): 30%

O=C(Nc1cccnn1)N1CC(C/C=C/c2cncc(Oc3ccc(C(F)(F)F)cn3)n2)C1
remaining binding (cell-free assay, competition with immobilised ligand; 1 µM): 95%

COc1ncc2cc3ccccc3nc2c1C#N
remaining binding (cell-free assay, competition with immobilised ligand; 5 µM): 93%

CO[C@@H](C)c1c(Nc2ccc([C@H](N(C)C(=O)C3CCS(=O)(=O)CC3)C(F)(F)F)cc2)cnc2cc(Cl)nn12
remaining binding (cell-free assay, competition with immobilised ligand; 1 µM): 90%

COc1cnc(Nc2cccc(S(N)(=O)=O)c2)nc1N1CCN(c2ccccc2)C(=O)C1
remaining binding (binding, competition with immobilised ligand; 1 µM): 79%

O=C(NCC1CCOCC1)c1n[nH]cc1NC(=O)c1c(F)cccc1F
remaining binding (binding, competition with immobilised ligand; 1 µM): 78%

N[C@@H]1CCN(c2nccc(-c3cnn4ncccc34)n2)C1
remaining binding (binding; 1 µM): 100%

O=C(NCCCN1CCOCC1)c1ccc(Nc2nccc(-c3cc4ccccc4s3)n2)cc1
remaining binding (binding, competition with immobilised ligand; 1 µM): 100%
